The target of series [1] is T1, Tumor necrosis factor ligand superfamily member 11/11A (Mus musculus) (UniProt O35235+O35305). The series can be described thus: Inhibition of RANKL-RANK protein-protein interaction in C57/BL6 mouse bone marrow macrophage assessed as suppression of M-CSF/mRANKL-induced osteoclastogenesis by measuring reduction in TRAP activity at 5 uM measured after 3 days by colorimetric assay relative to control. The method in brief:
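BMMs were incubated with the test compound at 5 μM, together with RANKL (50 ng/mL) and M-CSF (20 ng/mL), for 3 days. Osteoclastogenesis was then read out as tartrate-resistant acid phosphatase (TRAP) activity.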

Series [2] deals with T2, Tumor necrosis factor ligand superfamily member 11 (Homo sapiens, UniProt O14788).
T2 sequence (O14788 whole entry): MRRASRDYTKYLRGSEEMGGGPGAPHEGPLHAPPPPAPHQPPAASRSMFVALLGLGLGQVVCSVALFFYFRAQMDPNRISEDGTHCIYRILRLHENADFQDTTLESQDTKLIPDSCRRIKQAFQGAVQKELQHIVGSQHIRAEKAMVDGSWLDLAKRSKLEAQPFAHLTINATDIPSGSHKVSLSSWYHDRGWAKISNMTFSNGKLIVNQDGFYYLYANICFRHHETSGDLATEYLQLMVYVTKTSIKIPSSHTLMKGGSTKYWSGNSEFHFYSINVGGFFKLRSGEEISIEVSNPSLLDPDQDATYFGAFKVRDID
The series can be described thus: Binding affinity to human RANKL by surface plasmon resonance analysis.

Series [3] concerns the target T3, Tumor necrosis factor ligand superfamily member 11 (Mus musculus, UniProt O35235).
T3 sequence (O35235 whole entry): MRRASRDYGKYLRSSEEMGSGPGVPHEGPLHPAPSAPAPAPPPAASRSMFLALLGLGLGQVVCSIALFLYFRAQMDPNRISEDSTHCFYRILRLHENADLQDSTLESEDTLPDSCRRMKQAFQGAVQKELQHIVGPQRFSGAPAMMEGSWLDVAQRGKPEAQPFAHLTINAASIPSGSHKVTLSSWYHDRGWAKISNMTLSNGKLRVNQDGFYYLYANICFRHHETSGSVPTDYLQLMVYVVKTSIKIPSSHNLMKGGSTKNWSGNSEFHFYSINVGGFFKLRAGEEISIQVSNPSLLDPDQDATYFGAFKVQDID
In words: Binding affinity to mouse N-terminal His6-Trx-tagged RANKL ectodomain (157 to 316 residues) expressed in Escherichia coli BL21 (DE3) by isothermal titration calorimetric assay. (Isothermal titration calorimetry measures the heat released or taken up as one component is titrated into another.)

In series [4] the target is T1, Tumor necrosis factor ligand superfamily member 11/11A (Mus musculus). In words: Inhibition of RANKL-RANK protein-protein interaction in C57/BL6 mouse bone marrow macrophage assessed as suppression of M-CSF/mRANKL-induced osteoclast differentiation by measuring decrease in multinucleated TRAP+ cells supplemented with fresh medium containing compounds every 2 days for 5 to 6 days by TRAP staining-based microscopic analysis. Format: cell-based. The method in brief:
(§1)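 Bone marrow macrophages were exposed to the test compound at the indicated concentrations for 5 days under M-CSF/RANKL stimulation. TRAP-positive multinucleated cells were then counted as the measure of osteoclast formation.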

A short description of series [5]: Cytotoxicity against M-CSF-stimulated C57/BL6 mouse bone marrow macrophages assessed as cell viability at 10 uM measured after 2 days by MTT assay (reference value: 100%). The series is classed as cell-based. As to conditions: M-CSF-stimulated bone marrow macrophages (BMDM), read-out: Activity. For orientation: Tetrazolium dyes change colour on reduction, which living cells bring about.

The target in series [6] is T1, Tumor necrosis factor ligand superfamily member 11/11A (Mus musculus). In words: Inhibition of RANKL-RANK protein-protein interaction in C57/BL6 mouse bone marrow macrophage assessed as suppression of M-CSF/mRANKL-induced osteoclast differentiation by measuring decrease in multinucleated TRAP+ cells at 5 uM supplemented with fresh medium containing compounds every 2 days for 5 to 6 days by TRAP staining-based microscopic analysis. Format: cell-based. The method in brief:
as §1

The target is the same in series [7]. In words: Inhibition of RANKL-RANK protein-protein interaction in C57/BL6 mouse bone marrow macrophage assessed as suppression of M-CSF/mRANKL-induced osteoclast differentiation by measuring decrease in nuclei size of F-actin ring formation at 5 uM supplemented with fresh medium containing compounds every 2 days for 5 to 6 days by rhodamine phalloidin/DAPI staining-based microscopic analysis. The series is classed as protein assay.

Series [8] shares this target. In words: Inhibition of RANKL-RANK protein-protein interaction in C57/BL6 mouse bone marrow macrophage assessed as suppression of M-CSF/mRANKL-induced osteoclast differentiation by measuring decrease in nuclei number of F-actin ring formation at 5 uM supplemented with fresh medium containing compounds every 2 days for 5 to 6 days by rhodamine phalloidin/DAPI staining-based microscopic analysis. Format: protein assay.

Active and inactive are the calls of the source. The rule behind the calls is not given here. Bridge positions count the residues as written; N and C are the ends. Peptide text beside a SMILES is read from it.

T1 sequence (O35305 31-625 partner limits assumed, one chain of several): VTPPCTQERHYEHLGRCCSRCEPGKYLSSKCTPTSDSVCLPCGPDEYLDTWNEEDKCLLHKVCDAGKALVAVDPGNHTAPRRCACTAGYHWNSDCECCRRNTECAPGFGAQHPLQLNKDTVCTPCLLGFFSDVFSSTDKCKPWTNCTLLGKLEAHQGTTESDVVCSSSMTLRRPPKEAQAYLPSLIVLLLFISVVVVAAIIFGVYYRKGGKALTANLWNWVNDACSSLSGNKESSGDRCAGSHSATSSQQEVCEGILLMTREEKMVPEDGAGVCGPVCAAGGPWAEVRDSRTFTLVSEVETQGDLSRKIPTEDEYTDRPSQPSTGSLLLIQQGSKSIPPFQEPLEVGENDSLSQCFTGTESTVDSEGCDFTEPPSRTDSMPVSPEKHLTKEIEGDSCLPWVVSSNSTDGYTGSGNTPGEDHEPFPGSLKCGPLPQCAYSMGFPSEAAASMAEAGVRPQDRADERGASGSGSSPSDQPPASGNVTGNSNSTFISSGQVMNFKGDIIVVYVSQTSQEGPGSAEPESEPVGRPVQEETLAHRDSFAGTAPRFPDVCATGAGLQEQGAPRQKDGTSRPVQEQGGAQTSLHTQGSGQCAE

Regarding `Cc1cccc(C)c1NCC(Cc1c[nH]c2ccccc12)NC(=O)CCc1ccccc1` (centres undefined), in series [1], the inhibition – broadly, how much of the control response was suppressed – is 23.1%. For the compound `Cc1ccccc1NC(=O)C(Cc1c[nH]c2ccccc12)NC(=O)CCc1ccccc1` (centres undefined), the inhibition in series [1] was 74.2%. `CC[C@H](C)[C@H](NC(=O)[C@H](CC(C)C)NC(=O)[C@H](Cc1ccc(O)cc1)NC(=O)[C@@H]1CSSC[C@H](NC(=O)[C@@H](N)Cc2ccc(O)cc2)C(=O)N[C@@H](CCC(=O)O)C(=O)N[C@@H]([C@@H](C)CC)C(=O)N[C@@H](CCC(=O)O)C(=O)N[C@@H](Cc2ccccc2)C(=O)N1)C(=O)N[C@@H](CCCNC(=N)N)C(=O)O` (H-YCEIEFCYLIR-OH; disulfide 2-7): the equilibrium dissociation constant (Kd) in series [2] and in series [3] was 284 µM in each case.

`N=C(N)NCCC[C@H](NC(=O)[C@H](CCCNC(=N)N)NC(=O)[C@H](Cc1ccc(O)cc1)NC(=O)[C@@H]1CSSC[C@H](NC(=O)[C@@H](N)Cc2ccc(O)cc2)C(=O)N[C@@H](Cc2c[nH]c3ccccc23)C(=O)N[C@@H](CC(N)=O)C(=O)N[C@@H](CO)C(=O)N[C@@H](CC(=O)O)C(=O)N[C@@H](CS)C(=O)N[C@@H](CCC(=O)O)C(=O)N[C@@H](CS)C(=O)N1)C(=O)O` (H-YCWNSDCECCYRR-OH; disulfide 2-10): the Kd in series [2] and in series [3] was 17.3 µM each time. With `Cc1cccc(C)c1NC(=O)C(Cc1c[nH]c2cc(F)ccc12)NC(=O)CCc1ccccc1` (racemic), the inhibition entry in series [4] was “Dose-dependent effect”; in series [1] it was 89.4%; in series [6], 100%; in series [7], “Dose-dependent effect”; in series [8] it was “Dose-dependent effect”. Also, the equilibrium dissociation constant (Kd) – broadly, a measure of binding affinity in units of concentration – in series [2] came out at 3.5 µM. Moreover, the viability at 48 h, 10 µM in series [5] came to 103%. Regarding `Cc1cccc(C)c1NC(=O)C(Cc1c[nH]c2ccccc12)NC(=O)CCc1ccc(Cl)cc1` (racemic), the inhibition entry was “Dose-dependent effect” in series [4]; 89% in series [1]; 100% in series [6]; “Dose-dependent effect” in series [7]; “Dose-dependent effect” in series [8]. Moreover, the dissociation constant Kd in series [2] turned out to be 3.1 µM. The viability at 48 h, 10 µM in series [5] is 102%. Turning to `Cc1cccc(C)c1NC(=O)C(Cc1c[nH]c2ccccc12)NC(=O)CCc1ccccc1` (racemic) [listing 1 of 2 here], binding in series [2] was characterised by a dissociation constant (Kd) of 2.7 µM. The viability at 48 h, 10 µM in series [5] amounted to 110%.

Take `CN(C)c1ccc(NC(=O)C(Cc2c[nH]c3ccccc23)NC(=O)CCc2ccccc2)cc1` (racemic): the inhibition in series [1] stood at 70.6%.

In the case of `COc1ccc(CCC(=O)NC(Cc2c[nH]c3ccccc23)C(=O)Nc2c(C)cccc2C)cc1` (racemic), in series [1], the inhibition was determined as 16.9%. On the same count and under the same terms, the value for `COc1ccc(NC(=O)C(Cc2c[nH]c3ccccc23)NC(=O)CCc2ccccc2)cc1` (racemic) was 59%; that for `COc1ccc2[nH]cc(CC(NC(=O)CCc3ccccc3)C(=O)Nc3c(C)cccc3C)c2c1` (racemic) was 84.4%.

For `COc1cccc(CCC(=O)NC(Cc2c[nH]c3ccccc23)C(=O)Nc2c(C)cccc2C)c1` (racemic), the inhibition in series [1] is 41.7%.

For the compound `CS(=O)(=O)c1ccc(NC(=O)C(Cc2c[nH]c3ccccc23)NC(=O)CCc2ccccc2)cc1` (racemic), the inhibition in series [1] was determined as 69.9%.

Turning to `Cc1ccc(NC(=O)C(Cc2c[nH]c3ccccc23)NC(=O)CCc2ccccc2)cc1` (racemic), the inhibition in series [1] amounted to 69.9%. The same measure, in the same setting: the value for `Cc1cccc(C)c1NC(=O)C(Cc1c[nH]c2ccc(F)cc12)NC(=O)CCc1ccccc1` (racemic) was 83.9%; that for `Cc1cccc(C)c1NC(=O)C(Cc1c[nH]c2ccccc12)NC(=O)CCC1CC1` (racemic) was 57.4%; that for `Cc1cccc(C)c1NC(=O)C(Cc1c[nH]c2ccccc12)NC(=O)CCC1CCCC1` (racemic) was 14%. Take `Cc1cccc(C)c1NC(=O)C(Cc1c[nH]c2ccccc12)NC(=O)CCC1CCCCC1` (racemic): the inhibition in series [1] is 35.4%. For `Cc1cccc(C)c1NC(=O)C(Cc1c[nH]c2ccccc12)NC(=O)CCCCc1ccccc1` (racemic), the inhibition in series [1] was 82%. As to `Cc1cccc(C)c1NC(=O)C(Cc1c[nH]c2ccccc12)NC(=O)CCCc1ccccc1` (racemic), the inhibition in series [1] was 79.3%. The same measure, in the same setting: then `Cc1cccc(C)c1NC(=O)C(Cc1c[nH]c2ccccc12)NC(=O)CCc1ccc(F)cc1` (racemic), with 33.6%; and `Cc1cccc(C)c1NC(=O)C(Cc1c[nH]c2ccccc12)NC(=O)CCc1cccc(Cl)c1` (racemic), with 69.5%; and `Cc1cccc(C)c1NC(=O)C(Cc1c[nH]c2ccccc12)NC(=O)CCc1cccc(F)c1` (racemic), with 56.8%. Consider `Cc1cccc(C)c1NC(=O)C(Cc1c[nH]c2ccccc12)NC(=O)CCc1ccccc1` (racemic) [listing 2 of 2 here], for which the inhibition entry in series [4] is “Dose-dependent effect”; in series [1], 90.3%; in series [6], 100%; in series [7] it was “Dose-dependent effect”; in series [8], “Dose-dependent effect”.

`Cc1cccc(C)c1NC(=O)C(Cc1c[nH]c2ccccc12)NC(=O)CCc1cccnc1` (racemic): the inhibition in series [1] worked out at 66.5%.

Consider `Cc1cccc(C)c1NC(=O)C(Cc1c[nH]c2ccccc12)NC(=O)CCc1cccs1` (racemic), for which the inhibition in series [1] worked out at 65.4%.

Turning to `Cc1cccc(C)c1NC(=O)C(Cc1c[nH]c2ccccc12)NC(=O)CCc1ccncc1` (racemic), the inhibition in series [1] was found to be 41.4%.

With `Cc1cccc(C)c1NC(=O)C(Cc1c[nH]c2ccccc12)NC(=O)CCc1ccsc1` (racemic), in series [1], the inhibition amounted to 52.2%. Regarding `Cc1cccc(C)c1NC(=O)C(Cc1c[nH]c2ccccc12)NC(=O)CCc1nccs1` (racemic), in series [1], the inhibition came to 86.3%. For the compound `Cc1cccc(C)c1NC(=O)C(Cc1c[nH]c2ccccc12)NC(=O)Cc1ccccc1` (racemic), the inhibition in series [1] was 52.1%.

For `Cc1cccc(C)c1NC(=O)C(Cc1c[nH]c2ccccc12)NCCCCCc1ccccc1` (racemic), in series [1], the inhibition worked out at 87.2%. Still for that read-out and setting: the value for `Cc1cccc(C)c1NC(=O)C(Cc1c[nH]c2ccccc12)NCCCCc1ccccc1` (racemic) was 83.3%; that for `Cc1cccc(C)c1NC(=O)C(Cc1c[nH]c2ccccc12)NCCc1ccccc1` (racemic) was 76.5%. On the same count and under the same terms, the value for `O=C(CCc1ccccc1)NC(Cc1c[nH]c2ccccc12)C(=O)Nc1ccc(C(F)(F)F)cc1` (racemic) was 72%; that for `O=C(CCc1ccccc1)NC(Cc1c[nH]c2ccccc12)C(=O)Nc1ccc(F)cc1` (racemic) was 70.3%; that for `O=C(CCc1ccccc1)NC(Cc1c[nH]c2ccccc12)C(=O)Nc1ccc(N2CCOCC2)cc1` (racemic) was 64.8%. Still for that read-out and setting: then `O=C(CCc1ccccc1)NC(Cc1c[nH]c2ccccc12)C(=O)Nc1ccccc1` (racemic), with 55.3%; and `O=C(CCc1ccccc1)NC(Cc1c[nH]c2ccccc12)C(=O)Nc1ccccc1F` (racemic), with 74%. Turning to `Cc1cccc(C)c1NC(=O)C(Cc1c[nH]c2ccccc12)NC(=O)CCc1ccccc1` (single isomer, unassigned; (+)), the inhibition entry in series [1] was “Active”. The same measure, in the same setting: the value for `Cc1cccc(C)c1NC(=O)C(Cc1c[nH]c2ccccc12)NC(=O)CCc1ccccc1` (single isomer, unassigned; (-)) was “Active”.

For the origin of these results see ChEMBL document CHEMBL4396880, “Development of Small-Molecules Targeting Receptor Activator of Nuclear Factor-κB Ligand (RANKL)-Receptor Activator of Nuclear Factor-κB (RANK) Protein-Protein Interaction by Structure-Based Virtual Screening and Hit Optimization” (J Med Chem, 2019).
